Calls of active or inactive are those of the source. No cut-off for these calls is given here.
What was measured:
[1] = system: HepG2 (Homo sapiens); test: Cytotoxicity against human HepG2 cells assessed as effect on cell survival at 0.625 to 2.5 uM incubated for 44 hrs by MTT assay; conditions: HepG2, 44 h
[2] = system: HepG2; test: Induction of glucose uptake in human HepG2 cells incubated for 24 hrs in low glucose medium; type: functional, cell-based
Summary of the method: (§1)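 HepG2 cells in high-glucose DMEM with 10% FBS and antibiotics, seeded at 5000 cells/well for 24 h. They were washed with low-glucose DMEM and PBS, then treated for 24 h in low-glucose DMEM with 2% FBS at 0.625, 1.25 or 2.5 μM. Glucose left in the medium was measured with a glucose kit. Rosiglitazone was the positive control.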

[3] = system: Alpha-glucosidase (Saccharomyces cerevisiae); test: Noncompetitive inhibition of alpha-glucosidase (Saccharomyces cerevisiae) at 0 to 9 uM using PNP glycoside as substrate preincubated for 30 mins followed by substrate addition further incubated for 1 min by Lineweaver-Burk plot analysis
[4] = target: Alpha glucosidase (Homo sapiens, UniProt O43451+P10253+P14410+Q2M2H8); test: Inhibition of alpha-glucosidase (unknown origin) using PNP glucoside as substrate preincubated for 30 mins followed by substrate addition further incubated for 1 min by spectrophotometry; type: protein assay
Summary of the method: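 Yeast α-glucosidase with p-nitrophenyl-α-D-glucopyranoside substrate in 50 mM phosphate buffer, pH 6.8, with 5% v/v DMSO. Inhibitor and enzyme were preincubated for 30 min at 37 °C, then the reaction ran for 1 min at 37 °C, read at 400 nm. IC50 came from five concentrations bracketing a preliminary estimate, each measured three times in parallel; mean ± SD.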

[5] = system: L02; test: Cytotoxicity against human LO2 cells assessed as reduction in cell viability incubated for 44 hrs by MTT assay; type: cell-based; conditions: L02, 44 h
Summary of the method: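 LO2 human hepatocytes in DMEM with 10% FBS, penicillin and streptomycin at 37 °C, 5% CO2. Plated at 5000 cells/well for 24 h, then exposed to a range of concentrations for 44 h. MTT was added for 4 h, formazan dissolved in DMSO, and A490 read. Viability = A treated/A control × 100%. IC50 is the concentration giving 50% viability loss, as mean ± SD.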

[6] = system: Alpha-glucosidase (Saccharomyces cerevisiae); test: Noncompetitive inhibition of alpha-glucosidase (Saccharomyces cerevisiae) at 0 to 6 uM using PNP glycoside as substrate preincubated for 30 mins followed by substrate addition further incubated for 1 min by Lineweaver-Burk plot analysis
[7] = system: HepG2; test: Induction of glucose uptake in human HepG2 cells at 0.625 to 2.5 uM incubated for 24 hrs in low glucose medium; type: functional, cell-based
Summary of the method: as §1

[8] = system: Alpha-glucosidase (Saccharomyces cerevisiae); test: Noncompetitive inhibition of alpha-glucosidase (Saccharomyces cerevisiae) at 0 to 3.5 uM using PNP glycoside as substrate preincubated for 30 mins followed by substrate addition further incubated for 1 min by Lineweaver-Burk plot analysis
[9] = system: Alpha-glucosidase (Saccharomyces cerevisiae); test: Noncompetitive inhibition of alpha-glucosidase (Saccharomyces cerevisiae) at 0 to 10 uM using PNP glycoside as substrate preincubated for 30 mins followed by substrate addition further incubated for 1 min by Lineweaver-Burk plot analysis
[10] = system: Alpha-glucosidase (Saccharomyces cerevisiae); test: Noncompetitive inhibition of alpha-glucosidase (Saccharomyces cerevisiae) at 0 to 4 uM using PNP glycoside as substrate preincubated for 30 mins followed by substrate addition further incubated for 1 min by Lineweaver-Burk plot analysis
[11] = system: HepG2; test: Induction of glucose uptake in human HepG2 cells at 0.625 to 2.5 uM incubated for 24 hrs in low glucose medium relative to control; type: functional
Summary of the method: as §1

[12] = system: HepG2; test: Induction of glucose uptake in human HepG2 cells at 2.5 uM incubated for 24 hrs in low glucose medium relative to control; type: functional
Summary of the method: as §1

[13] = system: HepG2; test: Induction of glucose uptake in human HepG2 cells at 0.625 uM incubated for 24 hrs in low glucose medium relative to control; type: functional
Summary of the method: as §1

[14] = system: HepG2; test: Induction of glucose uptake in human HepG2 cells at 1.25 uM incubated for 24 hrs in low glucose medium relative to control; type: functional
Summary of the method: as §1

O=C(Cn1cc(COc2cc(O)c3c(=O)c4ccc(Br)cc4oc3c2)nn1)Nc1ccc(O)c(O)c1
Activity [1]: Non-Toxic
Activity [2]: Dose-dependent effect
inhibition [3]: Active
IC50 [4]: 5.23 µM
IC50 [5]: > 100 µM

COc1ccc2oc3cc(OCc4cn(CC(=O)Nc5ccc(OC)c(OC)c5)nn4)cc(O)c3c(=O)c2c1
IC50 [4]: > 100 µM
IC50 [5]: > 100 µM

O=C(Cn1cc(COc2cc(O)c3c(=O)c4cc(Br)ccc4oc3c2)nn1)Nc1ccc(O)c(O)c1
Activity [1]: Non-Toxic
inhibition [6]: Active
Activity [7]: Active
IC50 [4]: 3.17 µM
IC50 [5]: > 100 µM

COc1ccc(NC(=O)Cn2cc(COc3cc(O)c4c(=O)c5ccc(Br)cc5oc4c3)nn2)c(OC)c1
Activity [1]: Non-Toxic
inhibition [8]: Active
Activity [7]: Active
IC50 [4]: 2.78 µM
IC50 [5]: > 100 µM

COc1ccc(NC(=O)Cn2cc(COc3cc(OC(C)=O)c4c(=O)c5cc(Br)ccc5oc4c3)nn2)c(OC)c1
Activity [1]: Non-Toxic
Activity [7]: inactive
IC50 [4]: 12.13 µM
IC50 [5]: 80.7 µM

2-(4-(((7-bromo-1-hydroxy-9-oxo-9H-xanthen-3-yl)oxy)methyl)-1H-1,2,3-triazol-1-yl)-N-(2,4-dihydroxyphenyl)acetamide
Activity [7]: Active

COc1ccc(NC(=O)Cn2cc(COc3cc(OC(C)=O)c4c(=O)c5ccc(OC)cc5oc4c3)nn2)c(OC)c1
IC50 [4]: 33.16 µM
IC50 [5]: > 100 µM

O=c1c2ccccc2oc2cc(O)cc(O)c12
Activity [1]: Non-Toxic
Activity [7]: inactive

COc1ccc(NC(=O)Cn2cc(COc3cc(OC(C)=O)c4c(=O)c5ccc(Br)cc5oc4c3)nn2)cc1OC
IC50 [4]: 26.11 µM
IC50 [5]: 25.9 µM

O=C(Cn1cc(COc2cc(O)c3c(=O)c4ccc(O)cc4oc3c2)nn1)Nc1ccc(O)c(O)c1
Activity [1]: Non-Toxic
Activity [2]: Dose-dependent effect
IC50 [4]: 6.13 µM
IC50 [5]: > 100 µM

COc1ccc2oc3cc(OCc4cn(CC(=O)Nc5ccc(OC)c(OC)c5)nn4)cc(OC(C)=O)c3c(=O)c2c1
IC50 [4]: > 100 µM
IC50 [5]: 24.9 µM

O=C(Cn1cc(COc2cc(O)c3c(=O)c4ccc(Br)cc4oc3c2)nn1)Nc1ccc(O)cc1O
Activity [1]: Non-Toxic
inhibition [9]: Active
Activity [7]: inactive
IC50 [4]: 5.87 µM
IC50 [5]: 74 µM

COc1ccc2c(=O)c3c(O)cc(OCc4cn(CC(=O)Nc5ccc(OC)c(OC)c5)nn4)cc3oc2c1
IC50 [4]: 15.9 µM
IC50 [5]: > 100 µM

COc1ccc(NC(=O)Cn2cc(COc3cc(O)c4c(=O)c5cc(Br)ccc5oc4c3)nn2)c(OC)c1
Activity [1]: Non-Toxic
inhibition [6]: Active
Activity [7]: inactive
IC50 [4]: 3.07 µM
IC50 [5]: > 100 µM

O=C(Cn1cc(COc2cc(O)c3c(=O)c4cc(O)ccc4oc3c2)nn1)Nc1ccc(O)cc1O
IC50 [4]: 15.62 µM
IC50 [5]: > 100 µM

O=C(Cn1cc(COc2cc(O)c3c(=O)c4ccc(O)cc4oc3c2)nn1)Nc1ccc(O)cc1O
IC50 [4]: 17.61 µM
IC50 [5]: > 100 µM

COc1ccc(NC(=O)Cn2cc(COc3cc(O)c4c(=O)c5ccc(Br)cc5oc4c3)nn2)cc1OC
IC50 [4]: 11.82 µM
IC50 [5]: > 100 µM

COc1ccc(NC(=O)Cn2cc(COc3cc(O)c4c(=O)c5ccc(OC)cc5oc4c3)nn2)c(OC)c1
Activity [1]: Non-Toxic
Activity [2]: Dose-dependent effect
inhibition [10]: Active
IC50 [4]: 2.06 µM
IC50 [5]: 89.1 µM

CN(CCOc1ccc(CC2SC(=O)NC2=O)cc1)c1ccccn1 (stereo unspecified) [ROSIGLITAZONE]
Activity [11]: 50%

COc1ccc2c(=O)c3c(OC(C)=O)cc(OCc4cn(CC(=O)Nc5ccc(OC)c(OC)c5)nn4)cc3oc2c1
IC50 [4]: 98.63 µM
IC50 [5]: > 100 µM

COc1ccc(NC(=O)Cn2cc(COc3cc(O)c4c(=O)c5cc(OC)ccc5oc4c3)nn2)c(OC)c1
Activity [1]: Non-Toxic
Activity [7]: inactive
IC50 [4]: 8.31 µM
IC50 [5]: 65.4 µM

COc1ccc(NC(=O)Cn2cc(COc3cc(OC(C)=O)c4c(=O)c5cc(Br)ccc5oc4c3)nn2)cc1OC
IC50 [4]: 32.33 µM
IC50 [5]: > 100 µM

COc1ccc(NC(=O)Cn2cc(COc3cc(OC(C)=O)c4c(=O)c5cc(OC)ccc5oc4c3)nn2)c(OC)c1
IC50 [4]: 42.6 µM
IC50 [5]: > 100 µM

COc1ccc(NC(=O)Cn2cc(COc3cc(OC(C)=O)c4c(=O)c5ccc(Br)cc5oc4c3)nn2)c(OC)c1
Activity [1]: Non-Toxic
Activity [2]: Dose-dependent effect
Activity [12]: 163%
Activity [13]: 61%
IC50 [4]: 12.78 µM
IC50 [5]: > 100 µM
Activity [14]: 90%

COc1ccc(NC(=O)Cn2cc(COc3cc(O)c4c(=O)c5cc(Br)ccc5oc4c3)nn2)cc1OC
IC50 [4]: 29.84 µM
IC50 [5]: > 100 µM

O=C(Cn1cc(COc2cc(O)c3c(=O)c4cc(O)ccc4oc3c2)nn1)Nc1ccc(O)c(O)c1
Activity [1]: Non-Toxic
Activity [7]: inactive
IC50 [4]: 7.06 µM
IC50 [5]: > 100 µM

Source: ChEMBL document CHEMBL4393725, “Design and synthesis of novel xanthone-triazole derivatives as potential antidiabetic agents: α-Glucosidase inhibition and glucose uptake promotion” (Eur J Med Chem, 2019)
